# Assay results: ChEMBL document CHEMBL1140766, “SAR of a series of anti-HSV-1 acridone derivatives, and a rational acridone-based design of a new anti-HSV-1 3H-benzo[b]pyrazolo[3,4-h]-1,6-naphthyridine series” (Bioorg Med Chem, 2008)
# Calls of active or inactive are those of the source. No cut-off for these calls is given here.
# How the values were obtained:
# [1] = Cytotoxicity against african green monkey Vero cells assessed as cell viability after 72 hrs by MTT assay; type: cell-based; conditions: chlorocebus sabaeus
# Human alphaherpesvirus 1 [2] = test: Antiviral activity against acyclovir-resistant HSV1 AR29 replication in Vero cells at 50 uM after 72 hrs; type: functional; conditions: for inhibition at 50 µM: Human alphaherpesvirus 1, AR29, Vero
# In short: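 Confluent Vero monolayers (DMEM, 5% FCS, 37 C, 5% CO2) infected with HSV-1 AR-29 at m.o.i. 1, 0.1, 0.01 or 0.001 for 1 h at 37 C. Cells were PBS-washed, then given medium with or without compound at 50 µM. At 72 h, titer was read as TCID50/mL by end-point dilution (Reed–Muench). % inhibition came from treated versus mock-treated infected titers. Acyclovir 50 µM served as control. Duplicates, ≥3 experiments.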
# Human alphaherpesvirus 1 [3] = test: Antiviral activity against acyclovir-resistant HSV1 AR29 replication in Vero cells after 72 hrs; type: functional; conditions: for EC50: Human alphaherpesvirus 1, AR29, Vero, read-out: ED50 (the source's name)
# Human alphaherpesvirus 1 [4] = test: Antiviral activity against acyclovir-resistant HSV1 AR29 replication in Vero cells at >50 uM after 72 hrs; type: functional
Compound,CC50 at 72 h [1] [µM],inhibition at 50 µM (Human alphaherpesvirus 1 [2]) [%],EC50 (Human alphaherpesvirus 1 [3]) [µM],other results
Cc1nn(-c2ccccc2)c2ncc3c(Cl)c4cc(Cl)ccc4nc3c12,640,39,,
O=c1c2cccc(Cl)c2[nH]c2cc(O)cc(O)c12,,,4,
Cc1nn(-c2ccccc2)c2ncc3c(Cl)c4cccc(Cl)c4nc3c12,,100,,
COc1cccc2c(O)c3c(O)cc(O)cc3nc12,,,2.2,
Cc1cc(O)c2c(=O)c3cccc(Cl)c3[nH]c2c1,,,,Activity (Human alphaherpesvirus 1 [3]): inactive
COc1ccc2nc3c(cnc4c3cnn4-c3ccccc3)c(Cl)c2c1,640,68,,
O=c1c2c(O)cc(O)cc2[nH]c2cccc(Cl)c12,,,10,
Cc1nn(-c2ccccc2)c2ncc3c(Cl)c4ccccc4nc3c12,,70,,
Cc1ccc2nc3c(cnc4c3c(C)nn4-c3ccccc3)c(Cl)c2c1,,,,Activity (Human alphaherpesvirus 1 [2]): inactive
O=c1c2ccc(Cl)cc2[nH]c2cc(O)cc(O)c12,,,10,
Cc1ccc2[nH]c3c(cnc4c3cnn4-c3ccccc3)c(=O)c2c1,640,92,,
O=c1c2ccccc2[nH]c2c1cnc1c2cnn1-c1ccccc1,640,74,,
Nc1nc2c(ncn2COCCO)c(=O)[nH]1 [ACYCLOVIR],126,,,
O=c1c2cc(Cl)ccc2[nH]c2cc(O)cc(O)c12,,,16,
O=c1c2cccc(Cl)c2[nH]c2cc3ccccc3c(O)c12,,,,Activity (Human alphaherpesvirus 1 [3]): inactive
Cc1ccc2nc3c(cnc4c3cnn4-c3ccccc3)c(Cl)c2c1,640,82,,
O=c1c2ccccc2[nH]c2cc(O)cc(O)c12,,,45,
Cc1cccc2c(Cl)c3cnc4c(c(C)nn4-c4ccccc4)c3nc12,640,66,,
COc1cc(O)c2c(=O)c3cccc(Cl)c3[nH]c2c1,,,> 50,Inhibition (Human alphaherpesvirus 1 [4]): 6%
Cc1cccc2c(O)c3c(O)cc(O)cc3nc12,,,8,
